In ChEMBL document CHEMBL3580633, “Benzoxaborole antimalarial agents. Part 4. Discovery of potent 6-(2-(alkoxycarbonyl)pyrazinyl-5-oxy)-1,3-dihydro-1-hydroxy-2,1-benzoxaboroles” (J Med Chem, 2015):

Legend:
Jurkat = assay: Cytotoxicity against human Jurkat cells incubated for 72 hrs by MTT assay; format: cell-based
Plasmodium falciparum [1] = assay: Antimalarial activity against chloroquine-resistant Plasmodium falciparum W2 cultured in human erythrocytes assessed as inhibition of parasite growth incubated for 48 hrs by YOYO-1 staining based flow cytometry; format: functional, organism-based; details: W2, 48 h
Plasmodium falciparum [2] = assay: Antimalarial activity against chloroquine-sensitive Plasmodium falciparum 3D7 cultured in human erythrocytes incubated for 48 hrs by [3H]-hypoxanthine incorporation assay; format: functional, organism-based
Procedure, shortened: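 3D7 parasites in human erythrocytes, RPMI-1640 with 0.5% Albumax II, […], 37 °C, 5% O2/5% CO2. Asynchronous cultures (0.5% parasitemia, 2% hematocrit) given 3-fold serial dilutions for 24 h. [3H]hypoxanthine then added for a further 24 h, and incorporation counted by scintillation. Normalised to drug-free infected cells. IC50 from at least three independent experiments.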

Plasmodium falciparum [3] = assay: Antimalarial activity against chloroquine-resistant Plasmodium falciparum W2 cultured in human erythrocytes assessed as inhibition of parasite growth at 5 uM incubated for 48 hrs by YOYO-1 staining based flow cytometry; format: functional; details: W2, 48 h
Procedure, shortened: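 W2 P. falciparum grown in human erythrocytes in RPMI-1640 with 10% human serum or 0.5% Albumax, under 3% O2/5% CO2/92% N2. Sorbitol-synchronised rings at 2% hematocrit, 1% parasitemia, exposed to one concentration for 48 h. Cells fixed in 2% formaldehyde, stained with YOYO-1, and parasites per erythrocyte counted by flow cytometry. Value given as percent inhibition versus untreated control.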

Plasmodium berghei [4] = assay: Antiplasmodial activity against Plasmodium berghei infected in Swiss Webster mouse assessed as mouse survival at 30 mg/kg, po dosed once daily for 4 consecutive days beginning 1 hr after initial infection and measured on day 4 post infection by Giemsa staining method; format: functional
Procedure, shortened: (§1)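 Female Swiss Webster mice (about 20 g) were infected ip with 6 × 10^6 P. berghei-infected erythrocytes from a donor mouse. They were dosed by oral gavage once daily for 4 days, starting 1 h post-infection, in PEG 300/propylene glycol/water (55/25/20 by weight). Parasitemia was read daily on Giemsa smears from day 4, and mice were euthanized above 50% parasitemia. Percent survival was tracked to 21 days.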

Plasmodium berghei [5] = assay: Antiplasmodial activity against Plasmodium berghei infected in Swiss Webster mouse assessed as mouse survival at 30 mg/kg, po dosed once daily for 4 consecutive days beginning 1 hr after initial infection and measured on day 9 post infection by Giemsa staining method; format: functional; procedure, shortened: as §1
Plasmodium berghei [6] = assay: Antiplasmodial activity against Plasmodium berghei infected in Swiss Webster mouse assessed as mouse survival at 30 mg/kg, po dosed once daily for 4 consecutive days beginning 1 hr after initial infection and measured on day 15 post infection by Giemsa staining method; format: functional; procedure, shortened: as §1
Plasmodium berghei [7] = assay: Antiplasmodial activity against Plasmodium berghei infected in Swiss Webster mouse assessed as mouse survival at 30 mg/kg, po dosed once daily for 4 consecutive days beginning 1 hr after initial infection and measured on day 12 post infection by Giemsa staining method; format: functional; procedure, shortened: as §1
Plasmodium berghei [8] = assay: Antiplasmodial activity against Plasmodium berghei infected in Swiss Webster mouse assessed as mouse survival at 30 mg/kg, po dosed once daily for 4 consecutive days beginning 1 hr after initial infection and measured on day 20 post infection by Giemsa staining method; format: functional; procedure, shortened: as §1
Plasmodium berghei [9] = assay: Antiplasmodial activity against Plasmodium berghei infected in Swiss Webster mouse assessed as mouse survival at 30 mg/kg, po dosed once daily for 4 consecutive days beginning 1 hr after initial infection and measured on day 13 post infection by Giemsa staining method; format: functional; procedure, shortened: as §1
Plasmodium berghei [10] = assay: Antiplasmodial activity against Plasmodium berghei infected in Swiss Webster mouse assessed as mouse survival at 30 mg/kg, po dosed once daily for 4 consecutive days beginning 1 hr after initial infection and measured on day 5 post infection by Giemsa staining method; format: functional; procedure, shortened: as §1
Plasmodium berghei [11] = assay: Antiplasmodial activity against Plasmodium berghei infected in Swiss Webster mouse assessed as mouse survival at 30 mg/kg, po dosed once daily for 4 consecutive days beginning 1 hr after initial infection and measured on day 10 post infection by Giemsa staining method; format: functional
Procedure, shortened: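 Female Swiss Webster mice (about 20 g) infected ip with 6 × 10^6 P. berghei-infected erythrocytes. Oral gavage once daily for 4 days, starting 1 h after infection. Vehicle PEG300/propylene glycol/water (55/25/20 by weight). Giemsa-smear parasitemia counted daily from day 4. Mice euthanised above 50% parasitemia. Survival followed to day 21, 5 mice per dose, chloroquine 30 mg/kg as reference.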

Plasmodium berghei [12] = assay: Antiplasmodial activity against Plasmodium berghei infected in Swiss Webster mouse assessed as mouse survival at 30 mg/kg, po dosed once daily for 4 consecutive days beginning 1 hr after initial infection and measured on day 18 post infection by Giemsa staining method; format: functional; procedure, shortened: as §1
Plasmodium berghei [13] = assay: Antiplasmodial activity against Plasmodium berghei infected in Swiss Webster mouse assessed as mouse survival at 30 mg/kg, po dosed once daily for 4 consecutive days beginning 1 hr after initial infection and measured on day 16 to 19 post infection by Giemsa staining method; format: functional; procedure, shortened: as §1
Plasmodium berghei [14] = assay: Antiplasmodial activity against Plasmodium berghei infected in Swiss Webster mouse assessed as mouse survival at 30 mg/kg, po dosed once daily for 4 consecutive days beginning 1 hr after initial infection and measured on day 8 post infection by Giemsa staining method; format: functional; procedure, shortened: as §1
Plasmodium berghei [15] = assay: Antiplasmodial activity against Plasmodium berghei infected in Swiss Webster mouse assessed as mouse survival at 30 mg/kg, po dosed once daily for 4 consecutive days beginning 1 hr after initial infection and measured on day 6 post infection by Giemsa staining method; format: functional; procedure, shortened: as §1
Plasmodium berghei [16] = assay: Antiplasmodial activity against Plasmodium berghei infected in Swiss Webster mouse assessed as mouse survival at 30 mg/kg, po dosed once daily for 4 consecutive days beginning 1 hr after initial infection and measured on day 7 post infection by Giemsa staining method; format: functional; procedure, shortened: as §1
Plasmodium berghei [17] = assay: Antiplasmodial activity against Plasmodium berghei infected in Swiss Webster mouse assessed as mouse survival at 30 mg/kg, po dosed once daily for 4 consecutive days beginning 1 hr after initial infection and measured on day 14 post infection by Giemsa staining method; format: functional; procedure, shortened: as §1
Plasmodium berghei [18] = assay: Antiplasmodial activity against Plasmodium berghei infected in Swiss Webster mouse assessed as mouse survival at 30 mg/kg, po dosed once daily for 4 consecutive days beginning 1 hr after initial infection and measured on day 11 post infection by Giemsa staining method; format: functional; procedure, shortened: as §1

SMILES | IC50 (Plasmodium falciparum [1]) [nM] | IC50 (Plasmodium falciparum [2]) [nM] | other results
CC(C)COC(=O)c1cnc(Oc2ccc3c(c2)B(O)OC3)cn1 | 0.5 | 2.5 | IC50 (Jurkat): 17600 nM
N#Cc1cnc(Oc2ccc3c(c2)B(O)OC3)cn1 | 470 | 3250 | –
COC(=O)c1cnc(Oc2ccc3c(c2)B(O)OC3)nc1 | – | – | inhibition at 5 µM (Plasmodium falciparum [3]): 80%
CC(C)(N)COC(=O)c1cnc(Oc2ccc3c(c2)B(O)OC3)cn1 | 190 | 250 | –
CC(C)CCOC(=O)c1cnc(Oc2ccc3c(c2)B(O)OC3)cn1 | 0.4 | 2 | –
OB1OCc2ccc(Oc3cnc(-c4nnn[nH]4)cn3)cc21 | > 10000 | > 5000 | –
NCc1cnc(Oc2ccc3c(c2)B(O)OC3)cn1 | 110 | 470 | –
O/N=C/c1cnc(Oc2ccc3c(c2)B(O)OC3)cn1 | 1770 | 3000 | –
CN(C)C(=O)c1cnc(Oc2ccc3c(c2)B(O)OC3)cn1 | 150 | 960 | IC50 (Jurkat): > 100000 nM
C[C@@H]1CC[C@H]2[C@@H](C)C(=O)O[C@@H]3O[C@@]4(C)CC[C@@H]1[C@]32OO4 [ARTEMISININ] | 6 | – | –
CCOC(=O)c1ccc(Oc2ccc3c(c2)B(O)OC3)cc1 | – | – | inhibition at 5 µM (Plasmodium falciparum [3]): 0%
O=C1C(O)=C([C@H]2CC[C@H](c3ccc(Cl)cc3)CC2)C(=O)c2ccccc21 [ATOVAQUONE] | – | 1 | –
CCOC(=O)c1ccc(Oc2ccc3c(c2)B(O)OC3)nc1 | – | – | inhibition at 5 µM (Plasmodium falciparum [3]): 0%
CC(C)(C)COC(=O)c1cnc(Oc2ccc3c(c2)B(O)OC3)cn1 | 6.6 | 8.9 | –
CN(C)CCNC(=O)c1cnc(Oc2ccc3c(c2)B(O)OC3)cn1 | 6660 | > 5000 | –
OB1OCc2ccc(Oc3cnccn3)cc21 | 9380 | > 5000 | –
O=C(OC1CCCCC1)c1cnc(Oc2ccc3c(c2)B(O)OC3)cn1 | 0.7 | 2.9 | IC50 (Jurkat): 52400 nM

SMILES | IC50 (Plasmodium falciparum [1]) [nM] | IC50 (Plasmodium falciparum [2]) [nM] | other results
N/C(=N\O)c1cnc(Oc2ccc3c(c2)B(O)OC3)cn1 | > 10000 | > 5000 | –
CC(C)(C)OC(=O)c1cnc(Oc2ccc3c(c2)B(O)OC3)cn1 | 19 | 22 | IC50 (Jurkat): > 100000 nM
CCCCOC(=O)c1cnc(Oc2ccc3c(c2)B(O)OC3)cn1 | 0.2 | 0.7 | IC50 (Jurkat): > 100000 nM
CCN(CC)CCCC(C)Nc1ccnc2cc(Cl)ccc12 (stereo not drawn) [CHLOROQUINE] | – | – | survival at 30 mg/kg (Plasmodium berghei [4]): 100%; survival at 30 mg/kg (Plasmodium berghei [5]): 100%; survival at 30 mg/kg (Plasmodium berghei [6]): 100%; survival at 30 mg/kg (Plasmodium berghei [7]): 100%; survival at 30 mg/kg (Plasmodium berghei [8]): 20%; survival at 30 mg/kg (Plasmodium berghei [9]): 100%; survival at 30 mg/kg (Plasmodium berghei [10]): 100%; survival at 30 mg/kg (Plasmodium berghei [11]): 100%; survival at 30 mg/kg (Plasmodium berghei [12]): 100%; survival at 30 mg/kg (Plasmodium berghei [13]): 100%; survival at 30 mg/kg (Plasmodium berghei [14]): 100%; survival at 30 mg/kg (Plasmodium berghei [15]): 100%; survival at 30 mg/kg (Plasmodium berghei [16]): 100%; survival at 30 mg/kg (Plasmodium berghei [17]): 100%; survival at 30 mg/kg (Plasmodium berghei [18]): 100%
CC(C)S(=O)(=O)NC(=O)c1cnc(Oc2ccc3c(c2)B(O)OC3)cn1 | 190 | 130 | –
CNC(=O)c1cnc(Oc2ccc3c(c2)B(O)OC3)cn1 | 240 | 320 | –
COC(=O)c1ccc(Oc2ccc3c(c2)B(O)OC3)cn1 | 23 | 120 | IC50 (Jurkat): > 100000 nM
Cc1nnc(-c2cnc(Oc3ccc4c(c3)B(O)OC4)cn2)o1 | > 10000 | > 5000 | –
COC(=O)c1ccc(Oc2ccc3c(c2)B(O)OC3)nn1 | 82 | 100 | –
CC(C)OC(=O)c1cnc(Oc2ccc3c(c2)B(O)OC3)cn1 | 1.2 | 1.4 | IC50 (Jurkat): > 100000 nM
OCc1cnc(Oc2ccc3c(c2)B(O)OC3)cn1 | 440 | 2240 | –
O=C(NCCO)c1cnc(Oc2ccc3c(c2)B(O)OC3)cn1 | > 10000 | 5900 | –
CC1(C)COC(c2cnc(Oc3ccc4c(c3)B(O)OC4)cn2)=N1 | 800 | 1460 | –
CCNC(=O)c1cnc(Oc2ccc3c(c2)B(O)OC3)cn1 | 120 | 870 | IC50 (Jurkat): 79900 nM
CN(C)Cc1cnc(Oc2ccc3c(c2)B(O)OC3)cn1 | > 10000 | > 5000 | –
CCOC(=O)c1cnc(Oc2ccc3c(c2)B(O)OC3)cn1 | 0.5 | 4.4 | IC50 (Jurkat): 16800 nM
